Experiments:
[1] = Inhibition of bovine brain tubulin polymerization for 20 mins; set-up: species or system Bos taurus
Procedure, shortened: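 Bovine brain tubulin (10 µM) preincubated with varying compound concentrations in glutamate buffer at 30 °C, then cooled to 0 °C. GTP added and mixtures warmed to 30 °C in cuvettes while assembly was followed by turbidity. IC50 is the concentration that halves the extent of assembly after 20 min.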

K562 [2] = experiment: Cell cycle arrest in human K562 cells assessed as accumulation at S phase at 4.0 uM after 24 hrs by flow cytometry; format: functional
K562 [3] = experiment: Cell cycle arrest in human K562 cells assessed as accumulation at G2/M phase at 4.0 uM after 24 hrs by flow cytometry; format: functional
CCRF-CEM = experiment: Antiproliferative activity against human CEM cells after 2 days; format: functional, cell-based; conditions: 48 h
Procedure, shortened: (§1)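 Cells suspended at 300,000–500,000 cells/mL of culture medium and mixed 1:1 with dilutions of compound. Incubated 2 days at 37 °C, then cell number counted with a Coulter counter. IC50 is the concentration giving 50% inhibition of proliferation. Values are means from dose–response curves of at least three independent experiments.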

MOLT-4 = experiment: Antiproliferative activity against human MOLT4 cells after 2 days; format: functional, cell-based; conditions: MOLT-4, 48 h; procedure, shortened: as §1
L1210 = experiment: Antiproliferative activity against mouse L1210 cells after 2 days; format: functional, cell-based; conditions: L1210, 48 h; procedure, shortened: as §1
Bos taurus = species: Bos taurus; experiment: Displacement of [3H]colchicine from bovine brain tubulin at 1 uM
Procedure, shortened: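 Bovine brain tubulin (1 µM) incubated with compound at 1 µM and [³H]colchicine at 5 µM. Result is reported as percent inhibition of colchicine binding.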

HeLa = experiment: Antiproliferative activity against human HeLa cells after 2 days; format: functional, cell-based; conditions: 48 h; procedure, shortened: as §1
FM3A = experiment: Antiproliferative activity against mouse FM3A cells after 2 days; format: functional, cell-based; conditions: 48 h; procedure, shortened: as §1
K562 [4] = experiment: Cell cycle arrest in human K562 cells assessed as accumulation at G0/G1 phase at 4.0 uM after 24 hrs by flow cytometry; format: functional
K562 [5] = experiment: Cell cycle arrest in human K562 cells assessed as accumulation at G2/M phase at 1.0 uM after 24 hrs by flow cytometry; format: functional
K562 [6] = experiment: Cell cycle arrest in human K562 cells assessed as accumulation at G0/G1 phase at 1.0 uM after 24 hrs by flow cytometry; format: functional
K562 [7] = experiment: Cell cycle arrest in human K562 cells assessed as accumulation at S phase at 1.0 uM after 24 hrs by flow cytometry; format: functional
K562 [8] = experiment: Cell cycle arrest in human K562 cells assessed as accumulation at S phase at 1.7 uM after 24 hrs by flow cytometry; format: functional
K562 [9] = experiment: Cell cycle arrest in human K562 cells assessed as accumulation at G0/G1 phase at 1.7 uM after 24 hrs by flow cytometry; format: functional
K562 [10] = experiment: Cell cycle arrest in human K562 cells assessed as accumulation at G2/M phase at 1.7 uM after 24 hrs by flow cytometry; format: functional
K562 [11] = experiment: Cell cycle arrest in human K562 cells assessed as accumulation at G2/M phase at 1.3 uM after 24 hrs by flow cytometry; format: functional
K562 [12] = experiment: Cell cycle arrest in human K562 cells assessed as accumulation at G0/G1phase at 1.3 uM after 24 hrs by flow cytometry; format: functional
K562 [13] = experiment: Cell cycle arrest in human K562 cells assessed as accumulation at S phase at 1.3 uM after 24 hrs by flow cytometry; format: functional
K562 [14] = experiment: Cell cycle arrest in human K562 cells assessed as accumulation at S phase at 1.5 uM after 24 hrs by flow cytometry; format: functional
K562 [15] = experiment: Cell cycle arrest in human K562 cells assessed as accumulation at G2/M phase at 1.5 uM after 24 hrs by flow cytometry; format: functional
K562 [16] = experiment: Cell cycle arrest in human K562 cells assessed as accumulation at G0/G1 phase at 1.5 uM after 24 hrs by flow cytometry; format: functional
K562 [17] = experiment: Cell cycle arrest in human K562 cells assessed as accumulation at G2/M phase at 2.1 uM after 24 hrs by flow cytometry; format: functional
K562 [18] = experiment: Cell cycle arrest in human K562 cells assessed as accumulation at S phase at 2.1uM after 24 hrs by flow cytometry; format: functional
K562 [19] = experiment: Cell cycle arrest in human K562 cells assessed as accumulation at G0/G1 phase at 2.1uM after 24 hrs by flow cytometry; format: functional
K562 [20] = experiment: Cell cycle arrest in human K562 cells assessed as accumulation at G0/G1 phase at 1.4 uM after 24 hrs by flow cytometry; format: functional
K562 [21] = experiment: Cell cycle arrest in human K562 cells assessed as accumulation at S phase at 1.4 uM after 24 hrs by flow cytometry; format: functional
K562 [22] = experiment: Cell cycle arrest in human K562 cells assessed as accumulation at G2/M phase at 1.4 uM after 24 hrs by flow cytometry; format: functional
K562 [23] = experiment: Cell cycle arrest in human K562 cells assessed as accumulation at G2/M phase at 2.2 uM after 24 hrs by flow cytometry; format: functional
K562 [24] = experiment: Cell cycle arrest in human K562 cells assessed as accumulation at G0/G1 phase at 2.2 uM after 24 hrs by flow cytometry; format: functional
K562 [25] = experiment: Cell cycle arrest in human K562 cells assessed as accumulation at S phase at 2.2 uM after 24 hrs by flow cytometry; format: functional

SMILES | IC50 [1] | IC50 (CCRF-CEM) | IC50 (MOLT-4) | IC50 (L1210) | inhibition (Bos taurus) | IC50 (HeLa) | IC50 (FM3A) | other results
COc1cc(C(=O)c2ccc(-c3ccccc3C)s2)cc(OC)c1OC | 1700 nM | 1200 nM | 600 nM | 2200 nM | 49% | 1600 nM | 2100 nM | Activity (K562 [2]): 23%; Activity (K562 [3]): 85%; Activity (K562 [4]): 15%
COc1cc(C(=O)/C=C/c2ccc(F)cc2)cc(OC)c1OC | – | > 10000 nM | > 10000 nM | > 10000 nM | – | > 10000 nM | > 10000 nM | –
COc1ccc(/C=C/C(=O)c2cc(OC)c(OC)c(OC)c2)cc1OC | – | 1900 nM | 3100 nM | 8100 nM | – | 2000 nM | 10000 nM | –
COc1ccc(/C=C\c2cc(OC)c(OC)c(OC)c2)cc1O [COMBRETASTATIN A4] | 1400 nM | – | – | – | – | – | – | –
COc1ccc(/C=C/C(=O)c2cc(OC)c(OC)c(OC)c2)cc1 | – | 1500 nM | 1400 nM | 2800 nM | – | 1300 nM | 8400 nM | –
COc1cc(C(=O)c2ccc(-c3cccc(F)c3)s2)cc(OC)c1OC | – | 2100 nM | 1200 nM | 2400 nM | – | 1700 nM | 5600 nM | –
COc1cccc(-c2ccc(C(=O)c3cc(OC)c(OC)c(OC)c3)s2)c1 | – | 2000 nM | 1800 nM | 2500 nM | – | 1400 nM | 2400 nM | –
COc1cccc(/C=C/C(=O)c2cc(OC)c(OC)c(OC)c2)c1 | – | 2200 nM | 3100 nM | 4300 nM | – | 3700 nM | 11000 nM | –
COc1cc(C(=O)c2ccc(-c3ccsc3)s2)cc(OC)c1OC | – | 1300 nM | 370 nM | 1300 nM | – | 1100 nM | 1800 nM | –
COc1ccccc1/C=C/C(=O)c1cc(OC)c(OC)c(OC)c1 | – | 1800 nM | 1900 nM | 2100 nM | – | 1400 nM | 7900 nM | –
COc1ccc(-c2ccc(C(=O)c3cc(OC)c(OC)c(OC)c3)s2)cc1 | – | 2200 nM | 460 nM | 2300 nM | – | 1000 nM | 2400 nM | –
COc1cc(C(=O)c2ccc(-c3ccc([N+](=O)[O-])cc3)s2)cc(OC)c1OC | – | > 10000 nM | > 10000 nM | > 10000 nM | – | > 10000 nM | > 10000 nM | –
COc1cc(C(=O)/C=C/c2ccccc2)cc(OC)c1OC | – | > 10000 nM | > 10000 nM | > 10000 nM | – | > 10000 nM | > 10000 nM | –
COc1cc(C(=O)c2ccc(-c3ccc(Cl)cc3)s2)cc(OC)c1OC | – | 2300 nM | 1300 nM | 2200 nM | – | 1500 nM | 4600 nM | –
COc1cc(C(=O)c2ccc(-c3cccc([N+](=O)[O-])c3)s2)cc(OC)c1OC | – | 1800 nM | 1700 nM | 2100 nM | – | 1400 nM | 2400 nM | –
COc1cc(C(=O)/C=C/c2ccc(Cl)cc2)cc(OC)c1OC | – | > 10000 nM | > 10000 nM | > 10000 nM | – | > 10000 nM | > 10000 nM | –

Continued by falling IC50 (CCRF-CEM), values first:

IC50 [1] | IC50 (CCRF-CEM) | IC50 (MOLT-4) | IC50 (L1210) | inhibition (Bos taurus) | IC50 (HeLa) | SMILES | IC50 (FM3A) | other results
1100 nM | 560 nM | 400 nM | 590 nM | 66% | 300 nM | COc1cc(C(=O)c2ccc(-c3ccc(F)cc3)s2)cc(OC)c1OC | 1100 nM | Activity (K562 [23]): 21%; Activity (K562 [24]): 48%; Activity (K562 [25]): 31%
3000 nM | 540 nM | 380 nM | 520 nM | 28% | 500 nM | COc1ccc(-c2ccc(C(=O)c3cc(OC)c(OC)c(OC)c3)s2)cc1OC | 960 nM | Activity (K562 [17]): 57%; Activity (K562 [18]): 27%; Activity (K562 [19]): 16%
– | 490 nM | 1000 nM | 750 nM | – | 1600 nM | COc1cc(C(=O)c2ccc(-c3ccccc3Cl)s2)cc(OC)c1OC | 1700 nM | –
2000 nM | 480 nM | 330 nM | 520 nM | 66% | 1400 nM | COc1cc(C(=O)c2ccc(-c3ccccc3F)s2)cc(OC)c1OC | 870 nM | Activity (K562 [5]): 81%; Activity (K562 [6]): 8%; Activity (K562 [7]): 11%
1500 nM | 480 nM | 400 nM | 560 nM | 74% | 310 nM | COc1cc(C(=O)c2ccc(-c3ccccc3)s2)cc(OC)c1OC | 460 nM | Activity (K562 [11]): 18%; Activity (K562 [12]): 34%; Activity (K562 [13]): 48%
800 nM | 430 nM | 300 nM | 530 nM | 82% | 470 nM | COc1cc(C(=O)c2ccc(-c3cccs3)s2)cc(OC)c1OC | 460 nM | Activity (K562 [8]): 17%; Activity (K562 [9]): 8%; Activity (K562 [10]): 75%
1300 nM | 370 nM | 180 nM | 510 nM | 74% | 160 nM | COc1ccccc1-c1ccc(C(=O)c2cc(OC)c(OC)c(OC)c2)s1 | 440 nM | Activity (K562 [14]): 31%; Activity (K562 [15]): 62%; Activity (K562 [16]): 12%
800 nM | 360 nM | 380 nM | 490 nM | 74% | 410 nM | COc1cc(C(=O)c2ccc(-c3ccc(C)cc3)s2)cc(OC)c1OC | 470 nM | Activity (K562 [20]): 8%; Activity (K562 [21]): 7%; Activity (K562 [22]): 85%

— ChEMBL document CHEMBL1150309, “Design, synthesis, and biological evaluation of thiophene analogues of chalcones” (Bioorg Med Chem, 2008)
